Test: Toxicity liver stage against HepG2, at 10uM
Format: cell-based
Set-up: test concentration 10 uM, cell line HepG2-A16-CD81EGFP
Details: human, HepG2-A16-CD81EGFP cells; read-out: INHIBITION
Summary of the method: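 Uninfected HepG2-A16-CD81EGFP cells, 3 × 10^3 per well, 1536-well, plated on prespotted compound at 10 μM final, parasite-free screening media added to match infected plates; puromycin 10 μM positive, DMSO 0.5% negative; run in parallel with 48 h PbLuc assay at 37 °C, 5% CO2; viability by CellTiter-Glo luminescence, normalized to controls.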

Compound	cytotoxicity at 10 µM [%]
CCCNC(=O)CCNc1cncc(-n2nc(C)cc2C)n1	5.3
CC(C)n1cc(CN2CCCN(C(=O)c3ccc[nH]3)CC2)cn1	3.59
O=C(Cn1cccc2oc(=O)nc1-2)NCC1Cc2ccccc2O1 (stereo unspecified)	-7.79
CC(=O)NCC(=O)N1CCn2cc(CN3CCN(C)CC3)nc2C1	-12.4
Cc1ncc(CN2CCN(C(=O)C3CCC3)[C@@H]3CS(=O)(=O)C[C@@H]32)cn1	-4.19
Cn1cnnc1S(=O)(=O)C1CCN(C(=O)c2ccsc2)CC1	6.81
CCN(C)C[C@@H]1CN(Cc2cccc(Cl)c2)C[C@@H]1CO	2.45
CC1(C)[C@H](Cc2cc(CO)on2)C[C@@H]1N(CC1CC1)CC1CC1	3.82
CN1CCN2C[C@@H](NC(=O)c3nc4ccccc4[nH]3)C[C@H]2C1	-0.159
CCn1c(SCC(N)=O)nnc1-c1csc2c1CCCC2	16
Cc1cnc(-c2nc(C3CCN(C(=O)Cc4ccsc4)CC3)no2)cn1	-29.5
O=C(NCC1CCOC1)Nc1ccc(OCC(F)(F)F)nc1 (stereo unspecified)	-5.41
Cc1cc(N2CCN3CCCCC3C2)n2nc(C)c(C)c2n1 (stereo unspecified)	-10.4
CC(C)COC(C)C(=O)NCc1ccccc1 (stereo unspecified)	4.79
Cc1ccc(CN2CCC3(CCN(c4cnn(C)c4)C3=O)C2)s1 (stereo unspecified)	-70
O=c1cc(N2CCNCC2)cnn1CCCn1cccn1	-48
CCNc1nnc(SC(C(=O)NCc2cccnc2)C(C)C)s1 (stereo unspecified)	-13.3
Cc1nc[nH]c1CN1C[C@@H]2OCCN(c3ncccn3)[C@@H]2C1	-70.4
CCS(=O)(=O)N1CCc2ccc(NC(=O)Nc3cccc(F)c3)cc21	38.4
CC(=O)Nc1ccc(CNc2ccn(Cc3ccccc3)n2)cc1	10.1
COc1cc(F)ccc1C(C(=O)O)N(C)CCN1CCCC1 (stereo unspecified)	-13.4

Compound	cytotoxicity at 10 µM [%]
Cc1ccc2c(c1)[C@@H](CC(=O)N1CCOCC1)CCO2	8.24
CCCN1CCCn2nc(CNC(=O)CN(C)C3CCCC3)cc2C1	-0.992
COc1ccc(CN(Cc2cncn2C)CC2CCCO2)cc1 (stereo unspecified)	-4.47
Cc1noc(C2CCN(Cn3cc(Cl)cn3)CC2)n1	-11.1
O=C(C(c1ccccc1)N1CCc2cncnc2C1)N1CCCCC1 (stereo unspecified)	1.26
Cc1cccc(CNC[C@H]2Cn3cc(-c4ccccc4)nc3CO2)n1	-2.59
Cc1csc(C2CCCN(C(=O)c3cnc4n[nH]c(C)c4c3)C2)n1 (stereo unspecified)	-9.39
CC(C)c1nc2n(n1)CC(NCc1nnnn1C1CC1)CC2 (stereo unspecified)	-1.4
NC(=O)c1cn[nH]c1NC(=O)c1ccc2c(c1)OCO2	1.03
CC(C)C(CNC(=O)Nc1cn[nH]c1)N1CCOCC1 (stereo unspecified)	-6.83
CCS(=O)(=O)N1CCN(C(=O)c2cnc3[nH]nc(C)c3c2)CC1	-5.68
Cc1nnsc1C(=O)N1CCCC(c2nccn2Cc2cscn2)C1 (stereo unspecified)	2.62
CCn1nc(CNC(=O)C2CCCN(C(=O)COC)C2)c2ccccc21 (stereo unspecified)	-1.29
CC(C)NC(=O)Cc1cnc(-n2cccc2)s1	-4.6
CC(O)c1cn(C2CCN(C(=O)C3(C)CCCCC3)CC2)nn1 (stereo unspecified)	-7.11
CN(C)C(=O)[C@@H]1CCO[C@@H]2CCN(c3ncccn3)C[C@@H]21	8.31
Cc1ccc(Br)c(S(=O)(=O)NCc2ccnn2C)c1	0.67
CNC(=O)C1(CCCc2ccncc2)CCCN1 (stereo unspecified)	-6.46
O=C(NCC1CCCO1)Nc1nnc(C(F)(F)F)s1 (stereo unspecified)	1.72
CC(C)Oc1cccc(C(O)CNC(=O)NCc2cccs2)c1 (stereo unspecified)	-2.79
CN(C(=O)Cc1ccccc1F)C1CCN(c2ccccn2)CC1	-0.644

Compound	cytotoxicity at 10 µM [%]
CCc1noc(C2CCCCN2C(=O)c2cc(C)on2)n1 (stereo unspecified)	5.67
CC(C)OCCCN(Cc1ccncc1)Cc1cc(F)ccc1F	-29.2
Cc1ccoc1C(=O)N1CCn2nnc(COc3cccnc3)c2C1	-82.5
Cc1cnc(C(=O)N2CCCCC2c2[nH]ncc2S(C)(=O)=O)cn1 (stereo unspecified)	2.12
CC(C)(C)OCC1CN(CC2CC2)S(=O)(=O)c2cnccc2O1 (stereo unspecified)	-1.16
C=C1C(C)(C)[C@@H]2CC[C@]1(C(=O)N1CCC(n3cc(CO)nn3)CC1)C2	-7.73
CC(=O)N1CCC(N2CCOC[C@H]2c2nc(-c3ccccc3)c[nH]2)CC1	1.74
Cc1ccc(CN(c2cc(C)nc3nc(C(F)(F)F)nn23)C2CC2)cc1	-4.12
Cc1cnc(NCC(C)(C)N2CCCCC2)nc1	-2.69
COC(=O)CCC(=O)N1CCc2nc(C(=O)N3CCCCC3)sc2CC1	15.4
CCN(CC)C(=O)c1nc2c(s1)CCN(C(=O)CCC(=O)OC)CC2	12.9
C[C@@H](NCc1cccc(Cl)c1)c1onc(-c2ccc(F)cc2)c1C(=O)O	0.258
CCc1nc(C2CCCN(c3nccc(N4CCCC4)n3)C2)no1 (stereo unspecified)	19
CCC(CO)N(Cc1ccco1)Cc1c(C)nn(C)c1Cl (stereo unspecified)	7.4
Cc1cc(N(C)Cc2ncc[nH]2)nc(-c2ccccc2)n1	1.68
Cc1cc(C)n(CC2CN(c3ccc(C#N)cn3)CCO2)n1 (stereo unspecified)	-1.56
CS(=O)(=O)CC1(CNc2c(C#N)cnc3ccc(Cl)cc23)CC1	8.62
COCCC1CCCCN1Cc1nc(Cc2cccc(F)c2)no1 (stereo unspecified)	-142
CCC(C)[C@H](NC(=O)c1ccc(F)cc1-n1cnnn1)C(=O)OC (stereo partly specified)	5.55
COc1c(CNCCc2c[nH]c3ccccc23)c(C(C)C)nn1C	3.41
CC(=O)NCC(=O)N1C[C@@H](C)[C@@]2(CCN(c3ccsc3)C2=O)C1	-74.7

Compound	cytotoxicity at 10 µM [%]
COCCN1CCCC(c2nccnc2Nc2nc(C)cs2)C1 (stereo unspecified)	-7.16
Cc1cc(-c2cnc(N3CCC(O)CC3)nc2C(C)C)on1	66.4
CCOc1ccccc1C(CC(=O)Nc1ccccn1)NC(C)=O (stereo unspecified)	-3.95
Cc1cc(C)cc(N2CCN(Cc3cccnc3)CC2=O)c1	5.02
CCN(C)S(=O)(=O)N1CCC(C(O)c2ccc(F)cc2)CC1 (stereo unspecified)	-22
CN(C)CCOc1ccc(CNC(=O)c2cccc(Cl)c2Cl)cc1	15.5
CCN(Cc1nc2c(cnn2C)c(=O)[nH]1)c1cccc(F)c1	-0.746
O=S(=O)(Nc1cnc(N2CCCC2)nc1)c1ccc(OC(F)(F)F)cc1	2.41
COCc1nc(C(=O)N2CCCC(n3ccnc3C)C2)cs1 (stereo unspecified)	-33.6
CS(=O)(=O)NC[C@]12COC[C@H]1CN(C(=O)C1CC(F)(F)C1)C2	-95.5
CC(C)[C@H]1CN(Cc2nccn2C)C[C@@H]1NC(=O)CCS(C)(=O)=O	-8.85
CC(C)(C(=O)NCC(=O)NC1CC1)c1ccccc1F	-4.9
Cc1ncsc1C(=O)N1CCCC1c1c(C)nn(C)c1C (stereo unspecified)	0.71
O=C(CC1CCCC1)NCCn1ccc(-c2ccncc2)n1	5.97
Cc1ccc(O)c(C(=O)N2CCCC(NC(=O)C(C)C)C2)c1 (stereo unspecified)	-0.988
OCC1(O)CCCN(Cc2noc(-c3ccccc3)n2)CC1 (stereo unspecified)	-2.72
c1cnc(Nc2cncc(C3CCCN3)n2)cn1 (stereo unspecified)	-8.69
CCC(CNC(=O)c1ccc(C(N)=O)cc1)Oc1cccc(F)c1 (stereo unspecified)	-39.5
